Fibroblast inh: blocks proliferation of human lung fibroblasts. viability, % at 10 µM. LL 47 human lung fibroblast viability, ATP luminescence; active compounds read low. 85,000 compounds, 1.1% hits. AID 719;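 active = viability at or below 50% in the single dose screen; inactive = viability above 50%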;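 also: compound exposure lasted 72 h before the ATP readout; 100% = median luminescence of untreated cell-only wells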
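Material: human lung fibroblast line LL 47, low passage; Evaluation: viability percentage against median untreated-cell control; Buffer or medium: 15% FBS in IMEM; Incubation: 72 h compound exposure at 37 °C after overnight plating; Dosing: 0.1% DMSO in all compound wells; Measured by: CellTiter-Glo luminescence.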
bCat KO growth: beta-catenin-lacking colon tumor cell growth suppression; viability, % at 10 µM; 140,000 compounds, 1.5% hits; HCT116 beta-catenin knockout viability, CellTiter-Glo, 60 h; active compounds read low;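 active = viability at or under a set limit, the compound median less 4 SD, cut at about 6% in these data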;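 also: 0% = Hyamine 1622 control at 20 µM and 100% = untreated cell control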
H69AR growth 86K: growth inhibitors of human H69AR lung tumor cells; H69AR lung tumor viability, ATP luminescence, 72 h; active compounds read low; viability, % at 10 µM; 85,000 compounds, 6% hits; AID 598;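 active = viability at or below 40%; inactive = viability above 40%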;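 also: multidrug resistant small cell line overexpressing MRP-1 efflux transporter; 100% = mean luminescence of untreated control wells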
PTEN del growth: PTEN-deleted cell growth suppression | viability, % at 10 µM | HCT116 PTEN-null viability, CellTiter-Glo, 60 h; active compounds read low | AID 827 | 140,000 compounds, 1.2% hits;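 active = viability at or below a set limit, 4 SD under the median of all tested compounds, cut at about 3.7% in these data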;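 also: PTEN knockout HCT116 line with beta catenin targeted HCT116 as companion control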
HUVEC inhibit: human endothelial cell proliferation inhibition | HUVEC proliferation, CellTiter-Glo luminescence, 72 h; active compounds read low | viability, % at 10 µM (by protocol) | 86,000 compounds, 1.1% hits | AID 648;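 active = viability at or below 30%; inactive = viability above 30%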;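 also: 100% = median luminescence of DMSO-only cell control wells on each plate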
* marks the source's active call; other numbers are inactive results. The sample as a whole holds a higher share of hits than the screen did.

Screening Cc1ccc2[nH]c(O)c(N=NC(=O)C3CC3c3ccccc3)c2c1Br (stereo unspecified) returned bCat KO growth 22 and PTEN del growth 29.
`COCCCN1C(=O)c2[nH]nc(-c3ccccc3O)c2C1c1cccc(Cl)c1` (stereo unspecified) gave Fibroblast inh 65, bCat KO growth 20, H69AR growth 86K 2.9*, PTEN del growth 25 and HUVEC inhibit 80.
Screening C/C(Cl)=C/Cn1c(SCC(C)C)nc2c1c(=O)[nH]c(=O)n2C returned Fibroblast inh 57, H69AR growth 86K 35* and HUVEC inhibit 77.
CC(=O)Nc1nc(C)c(-c2csc(Nc3ccc(O)cc3)n2)s1 was read as Fibroblast inh 47*, bCat KO growth 13, H69AR growth 86K 7.2*, PTEN del growth 18 and HUVEC inhibit 40.
COc1ccc(NC(=O)CCCn2c(=O)c3sccc3n(Cc3ccccc3)c2=O)cc1 was read as bCat KO growth 11 and PTEN del growth 0.8*.
Screening Cc1cccc(NC(=O)CNC(=O)COc2ccc(-c3ccc(C#N)cc3)cc2)c1C returned bCat KO growth 69 and PTEN del growth 58.
For Cc1onc(-c2ccccc2)c1C(=O)N/N=C/C(Br)=C/c1ccccc1 the results were bCat KO growth 3.6* and PTEN del growth 2.9*.
`C=CCn1c(SCC(=O)NC(=O)NCc2ccco2)nc2sc(CC)cc2c1=O` gave Fibroblast inh 48*, bCat KO growth 92, H69AR growth 86K 28*, PTEN del growth 107 and HUVEC inhibit 90.
For CSc1ccccc1NC(=O)Nc1ccc(Cl)cc1 the results were Fibroblast inh 84, bCat KO growth 29, H69AR growth 86K 35*, PTEN del growth 20 and HUVEC inhibit 47.
`COc1ccc(C2C3=C(CCCC3=O)Nc3nc4ccccc4n32)cc1OC` (stereo unspecified) gave Fibroblast inh 96, H69AR growth 86K 94 and HUVEC inhibit 91.
CCCC/C(C)=N\NC(=O)CNS(=O)(=O)c1ccc([N+](=O)[O-])cc1 was read as bCat KO growth 0.5* and PTEN del growth 0.4*.
`COCc1cc(=O)[nH]c(Nc2nc3ccccc3o2)n1` gave bCat KO growth 20 and PTEN del growth 16.
Screening CCCCOc1cccc(C(=O)N(Cc2cccs2)C2CCS(=O)(=O)C2)c1 (stereo unspecified) returned Fibroblast inh 93, bCat KO growth 79, H69AR growth 86K 37*, PTEN del growth 82 and HUVEC inhibit 96.
`CN1CCN(C(=S)SCC(=O)Nc2nc(-c3ccccc3)c(-c3ccccc3)o2)CC1` gave bCat KO growth 93 and PTEN del growth 89.
`O=[N+]([O-])c1cc(CN2CCCC2)c2cccnc2c1O` gave bCat KO growth 94 and PTEN del growth 88.
For Cc1ccc(N=Cc2cccc(O)c2O)c(C)c1 the results were bCat KO growth 1.9* and PTEN del growth 2.0*.
OC(CN1c2ccccc2Sc2ccccc21)Cn1nnc2ccccc21 (stereo unspecified) was read as Fibroblast inh 90, bCat KO growth 7, H69AR growth 86K 25*, PTEN del growth 2.5* and HUVEC inhibit 60.
CN(Cc1ccccc1)c1nc(-c2cccc([N+](=O)[O-])c2)nc2ccccc12 was read as bCat KO growth 74 and PTEN del growth 73.
Screening CCOC(=O)Cc1csc(NC(=O)CSc2cc(Cl)ccc2Cl)n1 returned bCat KO growth 105 and PTEN del growth 106.
Screening O=[N+]([O-])c1ccc(O)c(/C=N/Nc2ccccn2)c1 returned bCat KO growth 12 and PTEN del growth 13.
Screening c1ccc(-n2ncc3c(N4CCN(c5ccccn5)CC4)nc(N4CCOCC4)nc32)cc1 returned Fibroblast inh 95, H69AR growth 86K 28* and HUVEC inhibit 54.
For CCCS(=O)(=O)N1CCN(C(=O)COc2ccc(OC)cc2)CC1 the results were Fibroblast inh 101, bCat KO growth 98, H69AR growth 86K 88, PTEN del growth 101 and HUVEC inhibit 97.
For CCOC(=O)c1[nH]c(C)c(/C(O)=C2\C(=O)C(=O)N(CCN3CCOCC3)C2c2cccs2)c1C (stereo unspecified) the results were Fibroblast inh 91, bCat KO growth 37, H69AR growth 86K 33*, PTEN del growth 32 and HUVEC inhibit 60.
For COc1ccc(OC)c(-c2cnc(OC(C)(C)C)nc2OC(C)(C)C)c1 the results were bCat KO growth 15 and PTEN del growth 16.
Screening Brc1ccc(-c2nc3ncccn3c2NC2CCCCC2)o1 returned Fibroblast inh 106, bCat KO growth 83, H69AR growth 86K 76, PTEN del growth 74 and HUVEC inhibit 102.
O=[N+]([O-])c1ccc(COc2ccc(-c3[nH]ncc3-c3ccccc3)c(O)c2)cc1 was read as bCat KO growth 59 and PTEN del growth 48.
Screening CC(C)c1nc2oc3c(NCC4CCCO4)ncnc3c2c2c1COC(C)(C)C2 (stereo unspecified) returned Fibroblast inh 99, bCat KO growth 67, H69AR growth 86K 36*, PTEN del growth 70 and HUVEC inhibit 87.
Screening O=C(Cn1cnc2sc(-c3ccccc3)cc2c1=O)NCCc1ccccc1 returned Fibroblast inh 69, bCat KO growth 7, H69AR growth 86K 26*, PTEN del growth 10 and HUVEC inhibit 39.
For C=CCn1c(=O)/c(=C/c2ccc(Cl)cc2)s/c1=C(/C#N)c1nnc2n1CCCCC2 the results were Fibroblast inh 83, bCat KO growth 48, H69AR growth 86K 22*, PTEN del growth 46 and HUVEC inhibit 68.
`Nc1c(C(=O)NCc2ccco2)c2nc3ccccc3nc2n1CCc1ccc(F)cc1` gave Fibroblast inh 83, bCat KO growth 28, H69AR growth 86K 4.0*, PTEN del growth 26 and HUVEC inhibit 34.
CCOC(=O)/C(=C\c1cn(C)c2ccccc12)[N+](=O)[O-] was read as bCat KO growth 100 and PTEN del growth 95.
CCn1c(SCC(=O)NC(=O)NCc2ccco2)nc2sc(C)c(C)c2c1=O was read as bCat KO growth 88 and PTEN del growth 96.
Cc1ccnc(NC(=O)c2ccc([N+](=O)[O-])o2)c1 was read as bCat KO growth 3.5* and PTEN del growth 4.
Screening COc1cc(N=c2c([N+](=O)[O-])nn(-c3ccc4c(c3)OCCO4)n2O)cc(OC)c1 returned bCat KO growth 0.8* and PTEN del growth 0.3*.
`CCCCOc1ccc(/C=C/C(=O)OCC(=O)N2CC(=O)Nc3ccccc32)cc1OCC` gave bCat KO growth 46 and PTEN del growth 40.
Cc1cc(N2CCCCC2)nc2ccc(NC(=O)c3ccc(Br)o3)cc12 was read as Fibroblast inh 93, bCat KO growth 53, H69AR growth 86K 44, PTEN del growth 54 and HUVEC inhibit 34.
